Calls of active or inactive are those of the source. No cut-off for these calls is given here.
Tested on: Mus musculus
Test: Inhibition of IDH1 R132H mutant in human U87 cells xenografted in CD1 nude mouse assessed as inhibition of 2-hydroxyglutarate production at 150 mg/kg, ip administered BID by LC/MS analysis relative to vehicle-treated control
Assay type: functional, U-87MG ATCC
Conditions: route intraperitoneal
Summary of the method: (§1)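 Female nude mice bearing U87 R132H tumor xenografts dosed IP at 150 mg/kg in 0.5% MC/0.2% Tween 80, one dose or three BID doses; blood and tumor sampled at several time points; tumor 2-HG quantified by LC/MS/MS against vehicle-dosed animals.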

Compound | Imax
Cc1ccccc1C(C(=O)NC1CCCCC1)N(C(=O)Cn1ccnc1C)c1cccc(F)c1 (racemic) | 89.4%

Tested on: Mus musculus
Test: Inhibition of IDH1 R132H mutant in human U87 cells xenografted in CD1 nude mouse assessed as inhibition of 2-hydroxyglutarate production at 150 mg/kg, ip administered as single dose by LC/MS analysis relative to vehicle-treated control
Assay type: functional, U-87MG ATCC
Conditions: route intraperitoneal
Summary of the method: as §1

Compound | Imax
Cc1ccccc1C(C(=O)NC1CCCCC1)N(C(=O)Cn1ccnc1C)c1cccc(F)c1 (racemic) | 69%

Tested on: not listed separately
Test: Fraction unbound in CD1 nude mouse plasma xenografted with human U87 cells expressing IDH1 R132H mutant at 150 mg/kg, ip administered BID for 1 day
Assay type: ADME, organism-based, U-87MG ATCC
Set-up: dose 150 mg/kg, route intraperitoneal
Conditions: not given

Compound | fraction unbound at 24 h
Cc1ccccc1C(C(=O)NC1CCCCC1)N(C(=O)Cn1ccnc1C)c1cccc(F)c1 (racemic) | 0.043

Tested on: not listed separately
Test: AUC (0 to 24 hrs) in mouse at 50 mg/kg, ip
Assay type: ADME, organism-based
Set-up: time < 24 hr, dose 50 mg/kg, route intraperitoneal
Conditions: plasma
Summary of the method: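 Mouse given a single IP dose of 50 mg/kg; plasma exposure expressed as AUC0−24h.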

Compound | AUC(0-t) at 24 h
Cc1ccccc1C(C(=O)NC1CCCCC1)N(C(=O)Cn1ccnc1C)c1cccc(F)c1 (racemic) | 20800 ng·h/mL

Tested on: not listed separately
Test: Plasma protein binding in mouse by equilibrium dialysis method
Assay type: ADME, cell-free
Conditions: read-out: PPB (converted)
Summary of the method: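 Mouse plasma protein binding measured by equilibrium dialysis.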

Compound | fraction unbound
Cc1ccccc1C(C(=O)NC1CCCCC1)N(C(=O)Cn1ccnc1C)c1cccc(F)c1 (racemic) | 0.043

Tested on: not listed separately
Test: Hepatic extraction ratio in rat liver microsomes
Assay type: ADME, Microsome
Conditions: read-out: ERH
Summary of the method: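 Compound incubated with rat liver microsomes in vitro. Turnover in the incubation was used to estimate the hepatic extraction ratio. Human microsomes were run alongside.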

Compound | hepatic extraction ratio
Cc1ccccc1C(C(=O)NC1CCCCC1)N(C(=O)Cn1ccnc1C)c1cccc(F)c1 (racemic) | 0.85

Target: T1, Isocitrate dehydrogenase [NADP] cytoplasmic (Homo sapiens, UniProt O75874)
Test: Inhibition of wild type IDH1 using DL-isocitrate as substrate by resazurin-based fluorimetric analysis relative to control
Conditions: not given

T1 sequence (O75874 whole entry): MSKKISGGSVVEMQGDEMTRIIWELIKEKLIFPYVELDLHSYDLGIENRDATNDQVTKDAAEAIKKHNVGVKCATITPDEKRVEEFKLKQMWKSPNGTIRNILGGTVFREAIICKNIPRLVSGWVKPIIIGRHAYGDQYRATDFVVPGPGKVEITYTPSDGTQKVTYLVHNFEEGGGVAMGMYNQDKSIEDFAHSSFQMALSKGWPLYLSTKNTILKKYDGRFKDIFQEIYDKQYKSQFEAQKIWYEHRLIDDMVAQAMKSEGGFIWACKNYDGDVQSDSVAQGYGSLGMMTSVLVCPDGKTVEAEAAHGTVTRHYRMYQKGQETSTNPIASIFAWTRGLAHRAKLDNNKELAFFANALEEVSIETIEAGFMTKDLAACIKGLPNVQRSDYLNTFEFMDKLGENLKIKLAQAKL

Compound | Imax
Cc1ccccc1C(C(=O)NC1CCCCC1)N(C(=O)Cc1c[nH]c2ccccc12)c1cccc(F)c1 (racemic) | 39%
Cc1ccccc1C(C(=O)NC1CCCCC1)N(C(=O)Cc1cccs1)c1cccc(F)c1 (racemic) | 22%
Cc1ccccc1C(C(=O)NC1CCCC1)N(C(=O)Cc1cccs1)c1cccc(F)c1 (centres undefined) | 32%
Cc1ccccc1C(C(=O)NC1CCCCC1)N(C(=O)Cc1ccncc1)c1cccc(F)c1 (racemic) | 34%
Cc1ccccc1C(C(=O)NC1CCCCC1)N(C(=O)Cc1cscn1)c1cccc(F)c1 (racemic) | 32%

Target: T1, Isocitrate dehydrogenase [NADP] cytoplasmic
Test: Inhibition of wild type IDH1 using DL-isocitrate as substrate by resazurin-based fluorimetric analysis
Conditions: not given

Compound | IC50
Cc1ccccc1C(C(=O)NC1CCCCC1)N(C(=O)Cc1c[nH]c2ccccc12)c1cccc(F)c1 (racemic) | 6300 nM
Cc1ccccc1C(C(=O)NC1CCCCC1)N(C(=O)Cc1cccs1)c1cccc(F)c1 (racemic) | 2900 nM
Cc1ccccc1C(C(=O)NC1CCCC1)N(C(=O)Cc1cccs1)c1cccc(F)c1 (centres undefined) | 7700 nM
Cc1ccccc1C(C(=O)NC1CCCCC1)N(C(=O)Cn1ccc2ccccc21)c1cccc(F)c1 (racemic) | > 100000 nM
Cc1ccccc1C(C(=O)NC1CCCCC1)N(C(=O)Cc1ccncc1)c1cccc(F)c1 (racemic) | 19300 nM
Cc1ccccc1C(C(=O)NC1CCCCC1)N(C(=O)Cc1cscn1)c1cccc(F)c1 (racemic) | 19700 nM
Cc1ccccc1C(C(=O)NC1CCCCC1)N(C(=O)Cn1c(C)nc2ccccc21)c1cccc(F)c1 (racemic) | > 100000 nM
Cc1ccccc1C(C(=O)NC1CCCCC1)N(C(=O)Cn1ccnc1C)c1cccc(F)c1 (racemic) | > 100000 nM

Tested on: HT-1080
Test: Growth inhibition of human HT1080 cells after 72 hrs by CellTiter-Glo assay
Assay type: functional
Conditions: HT-1080, 72 h
Summary of the method: (§2)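 Cells exposed to compound for 72 h, run within the same experiment as the 2-HG assay; total cellular ATP measured; concentration giving 50% growth inhibition (GI50) determined.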

Compound | GI50
Cc1ccccc1C(C(=O)NC1CCCCC1)N(C(=O)Cc1c[nH]c2ccccc12)c1cccc(F)c1 (racemic) | > 3000 nM
Cc1ccccc1C(C(=O)NC1CCCCC1)N(C(=O)Cc1cccs1)c1cccc(F)c1 (racemic) | > 20000 nM
Cc1ccccc1C(C(=O)NC1CCCC1)N(C(=O)Cc1cccs1)c1cccc(F)c1 (centres undefined) | > 20000 nM
Cc1ccccc1C(C(=O)NC1CCCCC1)N(C(=O)Cn1ccc2ccccc21)c1cccc(F)c1 (racemic) | > 20000 nM
Cc1ccccc1C(C(=O)NC1CCCCC1)N(C(=O)Cc1ccncc1)c1cccc(F)c1 (racemic) | > 20000 nM
Cc1ccccc1C(C(=O)NC1CCCCC1)N(C(=O)Cc1cscn1)c1cccc(F)c1 (racemic) | > 20000 nM
Cc1ccccc1C(C(=O)NC1CCCCC1)N(C(=O)Cn1c(C)nc2ccccc21)c1cccc(F)c1 (racemic) | > 20000 nM
Cc1ccccc1C(C(=O)NC1CCCCC1)N(C(=O)Cn1ccnc1C)c1cccc(F)c1 (racemic) | > 20000 nM

Target: T2, Isocitrate dehydrogenase [NADP] cytoplasmic (Homo sapiens, UniProt O75874, R132C)
Test: Inhibition of IDH1 R132C mutant using alpha-ketoglutarate as substrate after 60 mins by resazurin-based fluorimetric analysis
Conditions: not given

T2 sequence (O75874 2-414 R132C limits assumed): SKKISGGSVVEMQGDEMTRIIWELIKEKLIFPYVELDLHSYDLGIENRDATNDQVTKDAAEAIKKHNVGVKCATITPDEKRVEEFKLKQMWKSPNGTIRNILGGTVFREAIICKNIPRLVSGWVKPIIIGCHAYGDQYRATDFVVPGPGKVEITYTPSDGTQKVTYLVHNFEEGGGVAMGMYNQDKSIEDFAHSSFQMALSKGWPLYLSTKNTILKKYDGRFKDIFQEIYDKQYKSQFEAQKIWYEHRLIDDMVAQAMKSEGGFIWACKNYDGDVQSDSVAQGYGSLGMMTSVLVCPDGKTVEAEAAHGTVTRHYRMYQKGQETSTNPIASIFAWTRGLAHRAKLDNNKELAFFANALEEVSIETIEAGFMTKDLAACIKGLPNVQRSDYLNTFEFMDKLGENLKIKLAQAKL

Compound | IC50
Cc1ccccc1C(C(=O)NC1CCCCC1)N(C(=O)Cc1c[nH]c2ccccc12)c1cccc(F)c1 (racemic) | 30 nM
Cc1ccccc1C(C(=O)NC1CCCCC1)N(C(=O)Cc1cccs1)c1cccc(F)c1 (racemic) | 30 nM
Cc1ccccc1C(C(=O)NC1CCCC1)N(C(=O)Cc1cccs1)c1cccc(F)c1 (centres undefined) | 50 nM
Cc1ccccc1C(C(=O)NC1CCCCC1)N(C(=O)Cn1ccc2ccccc21)c1cccc(F)c1 (racemic) | 40 nM
Cc1ccccc1C(C(=O)NC1CCCCC1)N(C(=O)Cc1ccncc1)c1cccc(F)c1 (racemic) | 50 nM
Cc1ccccc1C(C(=O)NC1CCCCC1)N(C(=O)Cc1cscn1)c1cccc(F)c1 (racemic) | 60 nM
Cc1ccccc1C(C(=O)NC1CCCCC1)N(C(=O)Cn1c(C)nc2ccccc21)c1cccc(F)c1 (racemic) | 40 nM
Cc1ccccc1C(C(=O)NC1CCCCC1)N(C(=O)Cn1ccnc1C)c1cccc(F)c1 (racemic) | 160 nM

Tested on: not listed separately
Test: Growth inhibition of human U87 cells after 72 hrs by CellTiter-Glo assay
Assay type: functional, U-87MG ATCC
Conditions: U-87 MG
Summary of the method: as §2

Compound | GI50
Cc1ccccc1C(C(=O)NC1CCCCC1)N(C(=O)Cc1c[nH]c2ccccc12)c1cccc(F)c1 (racemic) | > 20000 nM
Cc1ccccc1C(C(=O)NC1CCCCC1)N(C(=O)Cc1cccs1)c1cccc(F)c1 (racemic) | > 20000 nM
Cc1ccccc1C(C(=O)NC1CCCC1)N(C(=O)Cc1cccs1)c1cccc(F)c1 (centres undefined) | > 20000 nM
Cc1ccccc1C(C(=O)NC1CCCCC1)N(C(=O)Cn1ccc2ccccc21)c1cccc(F)c1 (racemic) | > 20000 nM
Cc1ccccc1C(C(=O)NC1CCCCC1)N(C(=O)Cc1ccncc1)c1cccc(F)c1 (racemic) | > 20000 nM
Cc1ccccc1C(C(=O)NC1CCCCC1)N(C(=O)Cc1cscn1)c1cccc(F)c1 (racemic) | > 20000 nM
Cc1ccccc1C(C(=O)NC1CCCCC1)N(C(=O)Cn1c(C)nc2ccccc21)c1cccc(F)c1 (racemic) | > 20000 nM
Cc1ccccc1C(C(=O)NC1CCCCC1)N(C(=O)Cn1ccnc1C)c1cccc(F)c1 (racemic) | > 20000 nM

Target: T3, Isocitrate dehydrogenase [NADP] cytoplasmic (Homo sapiens, UniProt O75874, R132H)
Test: Inhibition of IDH1 R132H mutant expressed in human U87 cells assessed as inhibition of 2-hydroxyglutarate production after 48 hrs by LC/MS analysis
Assay type: cell-based, U-87MG ATCC
Conditions: not given

T3 sequence (O75874 2-414 R132H limits assumed): as the sequence (O75874 2-414 R132C limits assumed) above, with C131H counted along it

Compound | IC50
Cc1ccccc1C(C(=O)NC1CCCCC1)N(C(=O)Cc1c[nH]c2ccccc12)c1cccc(F)c1 (racemic) | 360 nM
Cc1ccccc1C(C(=O)NC1CCCCC1)N(C(=O)Cc1cccs1)c1cccc(F)c1 (racemic) | 190 nM
Cc1ccccc1C(C(=O)NC1CCCC1)N(C(=O)Cc1cccs1)c1cccc(F)c1 (centres undefined) | 580 nM
Cc1ccccc1C(C(=O)NC1CCCCC1)N(C(=O)Cn1ccc2ccccc21)c1cccc(F)c1 (racemic) | 370 nM
Cc1ccccc1C(C(=O)NC1CCCCC1)N(C(=O)Cc1ccncc1)c1cccc(F)c1 (racemic) | 210 nM
Cc1ccccc1C(C(=O)NC1CCCCC1)N(C(=O)Cc1cscn1)c1cccc(F)c1 (racemic) | 290 nM
Cc1ccccc1C(C(=O)NC1CCCCC1)N(C(=O)Cn1c(C)nc2ccccc21)c1cccc(F)c1 (racemic) | 240 nM

Tested on: Isocitrate dehydrogenase [NADP] cytoplasmic (Homo sapiens), O75874 [R132H]
Test: Uncompetitive inhibition of IDH1 R132H mutant using NADPH as substrate by stopped-flow spectrophotometric analysis
Conditions: not given

Sequence of Isocitrate dehydrogenase [NADP] cytoplasmic (Homo sapiens), O75874 [R132H] (O75874 whole entry R132H): as the sequence (O75874 whole entry) above, with R132H counted along it

Compound | inhibition
Cc1ccccc1C(C(=O)NC1CCCC1)N(C(=O)Cc1cccs1)c1cccc(F)c1 (centres undefined) | Active

Tested on: Isocitrate dehydrogenase [NADP] cytoplasmic (Homo sapiens), O75874 [R132H]
Test: Competitive inhibition of IDH1 R132H mutant using alpha-ketoglutarate as substrate by stopped-flow spectrophotometric analysis
Conditions: not given

Compound | inhibition
Cc1ccccc1C(C(=O)NC1CCCC1)N(C(=O)Cc1cccs1)c1cccc(F)c1 (centres undefined) | Active

Tested on: Isocitrate dehydrogenase [NADP] cytoplasmic (Homo sapiens), O75874 [R132H]
Test: Reversible inhibition of IDH1 R132H mutant using alpha-ketoglutarate as substrate by stopped-flow spectrophotometric analysis
Conditions: not given

Compound | inhibition
Cc1ccccc1C(C(=O)NC1CCCC1)N(C(=O)Cc1cccs1)c1cccc(F)c1 (centres undefined) | Active

Target: T3, Isocitrate dehydrogenase [NADP] cytoplasmic
Test: Inhibition of IDH1 R132H mutant using alpha-ketoglutarate as substrate after 60 mins by resazurin-based fluorimetric analysis
Conditions: not given

Compound | IC50
Cc1ccccc1C(C(=O)NC1CC1)N(C(=O)Cc1cccs1)c1cccc(F)c1 (racemic) | 2880 nM
Cc1ccccc1C(C(=O)NC1CCCCC1)N(C(=O)Cn1cncn1)c1cccc(F)c1 (racemic) | 140 nM
Cc1ccccc1C(C(=O)NC1CCCCC1)N(C(=O)CN1CCCC1)c1cccc(F)c1 (racemic) | 1630 nM
Cc1ccccc1C(C(=O)NC1CCCCC1)N(C(=O)Cc1c[nH]c2ccccc12)c1cccc(F)c1 (racemic) | 60 nM
Cc1ccccc1C(C(=O)NC1CCCCC1)N(C(=O)Cc1cncnc1)c1cccc(F)c1 (racemic) | 1100 nM
Cc1ccccc1C(C(=O)NC1CCCCC1)N(C(=O)CCl)c1cccc(F)c1 (racemic) | 900 nM
Cc1ccccc1C(C(=O)NC1CCCCC1)N(C(=O)CN1CCOCC1)c1cccc(F)c1 (racemic) | 240 nM
Cc1ccccc1C(C(=O)NC1CCCCC1)N(C(=O)Cc1cccs1)c1cccc(F)c1 (racemic) | 50 nM
Cc1ccccc1C(C(=O)NC1CCCCC1)N(C(=O)CNC1CC1)c1cccc(F)c1 (racemic) | 190 nM
CC(C(=O)NC1CCCCC1)(c1ccccc1)N(C(=O)Cc1cccs1)c1cccc(F)c1 (racemic) | 1400 nM
Cc1ccccc1C(C(=O)NC1CCCCC1)N(C(=O)CN1CCc2ccccc21)c1cccc(F)c1 (racemic) | 140 nM
Cc1ccccc1C(C(=O)NC1CCCCC1)N(C(=O)CN1CCNCC1)c1cccc(F)c1 (racemic) | 5640 nM
Cc1ccccc1C(C(=O)NC1CCCC1)N(C(=O)Cc1cccs1)c1cccc(F)c1 (centres undefined) | 90 nM
Cc1ccccc1C(C(=O)NC1CCCCC1)N(C(=O)Cn1ccc2ccccc21)c1cccc(F)c1 (racemic) | 70 nM
Cc1ccccc1C(C(=O)NC1CCCCC1)N(C(=O)Cc1ccncc1)c1cccc(F)c1 (racemic) | 50 nM
Cc1ccccc1C(C(=O)NC1CCCCC1)N(C(=O)Cc1cscn1)c1cccc(F)c1 (racemic) | 100 nM
Cc1ccccc1C(C(=O)NC1CCCCC1)N(C(=O)Cn1c(C)nc2ccccc21)c1cccc(F)c1 (racemic) | 80 nM
Cc1ccccc1C(C(=O)NC1CCCCC1)N(C(=O)Cn1ccnc1C)c1cccc(F)c1 (racemic) | 70 nM

Target: T2, Isocitrate dehydrogenase [NADP] cytoplasmic
Test: Inhibition of IDH1 R132C mutant endogenously expressing human HT1080 cells assessed as inhibition of 2-hydroxyglutarate production after 48 hrs by LC/MS analysis
Conditions: not given

Compound | IC50
Cc1ccccc1C(C(=O)NC1CCCCC1)N(C(=O)Cc1c[nH]c2ccccc12)c1cccc(F)c1 (racemic) | 90 nM
Cc1ccccc1C(C(=O)NC1CCCCC1)N(C(=O)Cc1cccs1)c1cccc(F)c1 (racemic) | 150 nM
Cc1ccccc1C(C(=O)NC1CCCC1)N(C(=O)Cc1cccs1)c1cccc(F)c1 (centres undefined) | 390 nM
Cc1ccccc1C(C(=O)NC1CCCCC1)N(C(=O)Cn1ccc2ccccc21)c1cccc(F)c1 (racemic) | 170 nM
Cc1ccccc1C(C(=O)NC1CCCCC1)N(C(=O)Cc1ccncc1)c1cccc(F)c1 (racemic) | 260 nM
Cc1ccccc1C(C(=O)NC1CCCCC1)N(C(=O)Cc1cscn1)c1cccc(F)c1 (racemic) | 220 nM
Cc1ccccc1C(C(=O)NC1CCCCC1)N(C(=O)Cn1c(C)nc2ccccc21)c1cccc(F)c1 (racemic) | 110 nM
Cc1ccccc1C(C(=O)NC1CCCCC1)N(C(=O)Cn1ccnc1C)c1cccc(F)c1 (racemic) | 480 nM

— ChEMBL document CHEMBL2176947, “Discovery of the First Potent Inhibitors of Mutant IDH1 That Lower Tumor 2-HG in Vivo” (ACS Med Chem Lett, 2012)
